Converted amounts (≈) assume the structure as drawn.
Key:
Format in all cases: functional
[1] = test system: Candida albicans; test: Antifungal activity against azole-susceptible Candida albicans 5457 after 48 hrs; conditions: Candida albicans, 5457, 48 h
Method in brief: (§1)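 Liquid microtiter broth assay in YPD, cells incubated 48 h at 30°C with drug (e.g. FLC 0.2–200 µg/ml; KTC 0.001–1.2 µg/ml). Growth read as OD620 and expressed relative to drug-free growth of the same strain. MIC50 taken as the first concentration reducing growth by 50%. Mean of three independent experiments, each in duplicate.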

[2] = test system: Candida albicans; test: Antifungal activity against tac1/tac1 deficient Candida albicans SZY31 after 48 hrs; conditions: SZY31, 48 h; method in brief: as §1
[3] = test system: Candida albicans; test: Antifungal activity against azole-resistant Candida albicans 5674 after 48 hrs; conditions: Candida albicans, 5674, 48 h; method in brief: as §1
[4] = test system: Candida albicans; test: Antifungal activity against cdr2/cdr2 deficient Candida albicans STY7 after 48 hrs; conditions: STY7, 48 h; method in brief: as §1
[5] = test system: Candida albicans; test: Antifungal activity against cdr1/cdr1 deficient Candida albicans STY19 after 48 hrs; conditions: STY19, 48 h; method in brief: as §1
[6] = test system: Candida albicans; test: Antifungal activity against cdr1/cdr1/cdr2/cdr2 deficient Candida albicans STY31 after 48 hrs; conditions: STY31, 48 h; method in brief: as §1
[7] = test system: Candida albicans; test: Antifungal activity against Candida albicans STY47 expressing cdr2 gene after 48 hrs; conditions: STY47, 48 h; method in brief: as §1
[8] = test system: Candida albicans; test: Ratio of MIC50 for Candida albicans 5674 to MIC50 for cdr1/cdr1 deficient Candida albicans STY19
Method in brief: (§2)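 Ratios use MIC50s from the YPD liquid microtiter assay (48 h, 30°C, OD620 growth relative to drug-free control). MIC50 is the first concentration giving a 50% growth reduction, as the mean of three independent experiments in duplicate. The MIC50 of one strain is divided by that of the other.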

[9] = test system: Candida albicans; test: Ratio of MIC50 for Candida albicans 5674 to MIC50 for cdr2/cdr2 deficient Candida albicans STY7; method in brief: as §2
[10] = test system: Candida albicans; test: Ratio of MIC50 for Candida albicans 5674 to MIC50 for cdr1/cdr1/cdr2/cdr2 deficient Candida albicans STY31; method in brief: as §2
[11] = test system: Candida albicans; test: Ratio of MIC50 for Candida albicans 5674 to MIC50 for Candida albicans STY47 expressing cdr2 gene; method in brief: as §2
[12] = test system: Candida albicans; test: Ratio of MIC50 for Candida albicans 5674 to MIC50 for tac1/tac1 deficient Candida albicans SZY31; method in brief: as §2
[13] = test system: Candida albicans; test: Ratio of MIC50 for cdr1/cdr1 deficient Candida albicans STY19 to MIC50 for cdr1/cdr1/cdr2/cdr2 deficient Candida albicans STY31; method in brief: as §2

OC(Cn1cncn1)(Cn1cncn1)c1ccc(F)cc1F [FLUCONAZOLE]
MIC50 [1]: 3.1 µg/mL (≈ 10.1 µM) | MIC50 [2]: 6.2 µg/mL (≈ 20.2 µM) | MIC50 [3]: 150 µg/mL (≈ 490 µM) | MIC50 [4]: 100 µg/mL (≈ 327 µM) | MIC50 [5]: 25 µg/mL (≈ 81.6 µM) | MIC50 [6]: 0.4 µg/mL (≈ 1.31 µM) | MIC50 [7]: 6.3 µg/mL (≈ 20.6 µM) | Ratio [8]: 6 | Ratio [9]: 1.5 | Ratio [10]: 375 | Ratio [11]: 16

OCCN1CCN(CCCN2c3ccccc3Sc3ccc(C(F)(F)F)cc32)CC1 [FLUPHENAZINE]
MIC50 [1]: 75 µg/mL (≈ 171 µM) | MIC50 [2]: 38 µg/mL (≈ 86.9 µM) | MIC50 [3]: 75 µg/mL (≈ 171 µM) | MIC50 [4]: 75 µg/mL (≈ 171 µM) | MIC50 [5]: 50 µg/mL (≈ 114 µM) | MIC50 [6]: 25 µg/mL (≈ 57.1 µM) | Ratio [8]: 1.5 | Ratio [9]: 1 | Ratio [12]: 2 | Ratio [13]: 2

CCC(C)n1ncn(-c2ccc(N3CCN(c4ccc(OCC5COC(Cn6cncn6)(c6ccc(Cl)cc6Cl)O5)cc4)CC3)cc2)c1=O (stereo unspecified) [ITRACONAZOLE]
MIC50 [1]: 0.0125 µg/mL (≈ 0.0177 µM) | MIC50 [2]: 0.0063 µg/mL (≈ 0.00893 µM) | MIC50 [3]: 0.2 µg/mL (≈ 0.283 µM) | MIC50 [4]: 0.2 µg/mL (≈ 0.283 µM) | MIC50 [5]: 0.025 µg/mL (≈ 0.0354 µM) | MIC50 [6]: 0.0004 µg/mL (≈ 0.000567 µM) | Ratio [8]: 8 | Ratio [9]: 1 | Ratio [10]: 500

C[C@@H]1[C@H](O)[C@@H](C)/C=C/C=C/C=C/C=C/C=C/C=C/C=C/[C@H](O[C@@H]2O[C@H](C)[C@@H](O)[C@H](N)[C@@H]2O)C[C@@H]2O[C@](O)(C[C@@H](O)C[C@@H](O)[C@H](O)CC[C@@H](O)C[C@@H](O)CC(=O)O[C@H]1C)C[C@H](O)[C@H]2C(=O)O [AMPHOTERICIN B]
MIC50 [1]: 1 µg/mL (≈ 1.08 µM) | MIC50 [2]: 1 µg/mL (≈ 1.08 µM) | MIC50 [3]: 2 µg/mL (≈ 2.16 µM) | MIC50 [4]: 2 µg/mL (≈ 2.16 µM) | MIC50 [5]: 2 µg/mL (≈ 2.16 µM) | MIC50 [6]: 2 µg/mL (≈ 2.16 µM)

CC/N=c1\cc2oc3cc(NCC)c(C)cc3c(-c3ccccc3C(=O)OCC)c-2cc1C.Cl [RHODAMINE 6G HYDROCHLORIDE]
MIC50 [1]: 8 µg/mL | MIC50 [2]: 2 µg/mL | MIC50 [3]: 16 µg/mL | MIC50 [4]: 16 µg/mL | MIC50 [5]: 8 µg/mL | MIC50 [6]: 8 µg/mL

CC(=O)N1CCN(c2ccc(OCC3COC(Cn4ccnc4)(c4ccc(Cl)cc4Cl)O3)cc2)CC1 (stereo unspecified) [KETOCONAZOLE]
MIC50 [1]: 0.018 µg/mL (≈ 0.0339 µM) | MIC50 [2]: 0.009 µg/mL (≈ 0.0169 µM) | MIC50 [3]: 0.6 µg/mL (≈ 1.13 µM) | MIC50 [4]: 0.4 µg/mL (≈ 0.753 µM) | MIC50 [5]: 0.15 µg/mL (≈ 0.282 µM) | MIC50 [6]: 0.002 µg/mL (≈ 0.00376 µM) | Ratio [8]: 4 | Ratio [9]: 1.5 | Ratio [10]: 300

From ChEMBL document CHEMBL1649166, “Relative contributions of the Candida albicans ABC transporters Cdr1p and Cdr2p to clinical azole resistance” (2009)
